Screens deposited in PubChem BioAssay by Johns Hopkins Ion Channel Center.
Most compounds without a hit are left out; they make up all but 3.7% or so of the library.
KCNK3 inh: human KCNK3 channel inhibitors, primary screen, CHO cells, FluxOR thallium flux, B-score | B-score at 10 µM | 340,000 compounds, 0.84% hits | FluxOR fluorescence; stronger effect = lower value | Potassium channel subfamily K member 3 (Homo sapiens), O14649;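 active = B-score under library mean minus 4 SD, starting fluorescence ratio at most library mean plus 5 SD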;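 note: more negative B-score means stronger inhibition of thallium flux through KCNK3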
Kir21 inh: inhibitors of mouse Kir2.1 inward-rectifier potassium channel; B-score at 10 µM; 310,000 compounds, 0.85% hits; HEK293-Kir2.1, FluxOR thallium flux fluorescence; stronger effect = lower value;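 active = fluorescence ratio B-score at or below minus 3 SD of library scores, with starting-brightness B-score within 2 SD, cut at about -4.2 in these data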;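 note: channel flux triggered by added potassium and thallium sulfate stimulus; B-score of peak minus minimum fluorescence over baseline after thallium stimulus; more negative B-score means stronger Kir2.1 block with less thallium influx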
hERG rescue: hERG rescue from dofetilide block, primary screen, cell-based, CHO-hERG, FluxOR thallium flux, dofetilide IC70. dofetilide IC70 present. activation (rescue from dofetilide block), less the hit threshold, % at 10 µM. 310,000 compounds, 0.51% hits. AID 1511, 2009;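 active = activation above the mean of controls blocked by dofetilide plus 5 SD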;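 note: thallium influx through hERG after potassium depolarization seen as dye fluorescence rise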
KCNQ1 inh: inhibitors of human KCNQ1 channel, primary screen, cell-based, thallium flux, high-throughput; 310,000 compounds, 1.3% hits; B-score at 10 µM; CHO-K1 KCNQ1, FluxOR thallium flux fluorescence; stronger effect = higher value;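 active = compounds whose thallium flux B-score, printed positive for inhibition, exceeds three library SD while starting fluorescence stays within three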;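 note: channel opened by potassium depolarization with thallium stimulus after 20 min compound exposure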
KCNQ1 pot: potentiators or activators of KCNQ1 channel, primary screen, cell-based, thallium flux, high-throughput; Potassium voltage-gated channel subfamily KQT member 1 (Homo sapiens), P51787; CHO-K1 KCNQ1, thallium flux FluxOR fluorescence; stronger effect = higher value; B-score at 10 µM; 310,000 compounds, 0.35% hits; AID 2648, 2010;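 active = fluorescence ratio B-score, a plate-corrected score, at least three library SD, with initial intensity B-score within 5 SD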
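Assay system: CHO-K1 cells stably expressing KCNQ1. Medium: assay buffer for compound exposure, DMSO matched across wells. Timing: 37 °C overnight plating, 90-min dark dye load, 20-min compound pretreatment. Signal: kinetic FluxOR fluorescence, 10 s baseline plus 110 s post-stimulus.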
KCNK9 inh: KCNK9 potassium channel inhibitors, primary screen, HEK293 cells, thallium flux | AID 488922, 2010 | B-score at 10 µM | 310,000 compounds, 1.2% hits | FluxOR thallium flux fluorescence; stronger effect = lower value;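 active = ratio B-score over 3 SD below the library mean, with starting fluorescence within 5 SD of its mean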;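 note: negative B-score means less thallium flux so channel inhibition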
An asterisk follows results filed as active; i = inactive; . = no result shown.

SMILES	KCNK3 inh	Kir21 inh	hERG rescue	KCNQ1 inh	KCNQ1 pot	KCNK9 inh
Oc1ccccc1CN1CCN(C(O)(c2ccccc2)c2ccccc2)CC1	i	-7.28*	-9.9	i	i	i
COc1ccc(OC)c(C(=O)c2coc3cc(Br)c(O)c(Br)c23)c1	i	0.03	-7.1	i	i	-7.56*
CC1CCCC(C)N1C(=O)CN1C(=O)NC2(CCOc3ccccc32)C1=O (configuration not stated)	i	.	.	.	.	.
CN1CCCC1CCNC1C2CC3CC(C2)CC1C3 (configuration not stated)	i	-4.68*	-1.9	i	i	i
Cc1cc(/C=C(\C#N)c2nc3ccccc3[nH]2)c(C)n1C	i	0.6	-5.6	i	i	i
O=C(COC(=O)C1CCC(=O)N1)Nc1ccccc1OC(F)F (configuration not stated)	i	.	.	.	.	.
Cc1cc(Nc2ccc(Br)cc2F)n2nc(C)nc2n1	i	0.12	-4.8	i	i	i
CC1CN(c2nc(-c3ccc(Br)cc3)nnc2-c2ccccc2)CC(C)N1 (configuration not stated)	i	-9.29*	-22.6	i	i	i
O=C(CSc1ncnc2scc(-c3ccc(Cl)cc3)c12)NCc1ccc2c(c1)OCO2	-9.92*	0.86	-5.6	i	i	i
CCN(CC(=O)Nc1c(F)cccc1F)C(=O)CC1CCCCC1	i	.	.	.	.	.
CCOC(=O)C1CCN(Cc2cccc(OCc3ccccc3)c2)CC1	i	-7.87*	-4.3	i	i	i
Cc1cccnc1NC(=O)CSc1nnc(CNC(=O)c2cccc([N+](=O)[O-])c2)n1C	i	-1.16	-7.2	i	i	i
CN(CC(=O)Nc1cccc(F)c1)C(=O)c1ccncc1	i	0.12	-2.6	i	i	i
Cc1ccc(NC(=O)CSc2ccccc2NC(=O)c2ccccc2)cc1Cl	i	-0.33	-5.2	i	i	i
Clc1ccc(/C=N/c2c(-c3ccco3)nc3ccccn23)cc1	i	0.18	-7.3	i	i	i
CCN1CCN(c2ccc(S(=O)(=O)N3CCCCC3)cc2NC(=O)c2cccc(C(F)(F)F)c2)CC1	i	0.13	-8.0	i	i	i
S=C(NCc1ccccc1)N1CCn2cccc2C1c1cccnc1 (configuration not stated)	i	3.07	-6.9	i	i	i
Cc1ccc(Cl)cc1NC(=O)C1CCCN(S(C)(=O)=O)C1 (configuration not stated)	i	-1.18	-4.5	i	i	i
O=C(CSc1nnnn1-c1cccc2c1CCCC2)N1CCCCC1	i	-4.33*	-9.5	i	i	i
CC(c1nnnn1C(C)(C)C)N(Cc1cccnc1)Cc1ccccc1Cl (configuration not stated)	i	-4.29*	-8.5	i	i	i
Cc1ccc(Cn2ncc3c(NN)ncnc32)cc1	i	-0.49	-4.6	i	15*	i
O=C(CSc1nc(-c2ccc(Cl)cc2)cs1)Nc1cccc([N+](=O)[O-])c1	i	-0.2	-16.8	6*	i	i
COc1ccccc1C1c2ccc3ccccc3c2Oc2ncn(CCCO)c(=N)c21 (configuration not stated)	i	-2.5	-13.9	i	i	i
C/C(=N\OCc1ccccc1C#N)c1cc2ccccc2o1	i	0.54	-5.0	i	i	-7.13*
Cc1ccc(S(=O)(=O)N(CC(=O)O)Cc2ccco2)cc1	i	0.04	-6.7	i	i	i
SMILES	KCNK3 inh	Kir21 inh	hERG rescue	KCNQ1 inh	KCNQ1 pot	KCNK9 inh
O=C(N/N=C/C1=C(N2CCOCC2)C(=C\c2ccccc2)/CC1)Nc1ccccc1	i	-0.32	-4.5	i	i	i
COc1ccccc1NC(=O)Nc1nc(CC(=O)Nc2ccc(OC)c(OC)c2)cs1	i	1.13	-12.3	i	i	i
Cc1ccc(C(=O)N2CCC(C(=O)c3ccc(F)cc3)CC2)cc1	i	.	.	.	.	.
COc1ccc(NC(=O)c2oc3ccccc3c2NC(=O)c2ccco2)c(OC)c1	i	0.04	-10.9	i	i	-7.76*
O=C(Nc1ccccc1)N(O)c1ccc(Cl)cc1	i	0.1	-8.6	6*	i	i
CCC(Sc1nc(-c2ccccc2)c(-c2ccccc2)[nH]1)C(=O)O (configuration not stated)	i	1.39	-5.2	i	i	i
O=C(NC(=S)Nc1ccc(CN2CCCCC2)cc1)c1cccc(OCc2ccccc2)c1	i	1.57	-43.2	8*	i	i
CCN(CC)c1ccc(NC(=S)NC(=O)c2cccs2)cc1	i	0.83	6.5*	i	i	i
CC(=O)c1ccc2c(c1)N(CCCN(C)C)c1ccccc1S2	i	.	.	.	.	.
CCOc1ccc(OCCN2C(=O)NC(Cc3c[nH]c4ccccc34)C2=O)cc1 (configuration not stated)	i	0.04	-20.0	i	i	i
COc1cc[n+]([O-])cc1[N+](=O)[O-]	i	.	.	.	.	.
CCCCn1nc(C(=O)Nc2ccccc2N2CCCC2)c2ccccc2c1=O	-8.74*	.	.	.	.	.
COc1ccc(NC(=S)NC(NC(=O)c2cccc3ccccc23)C(Cl)(Cl)Cl)c([N+](=O)[O-])c1 (configuration not stated)	i	0.17	-2.2	i	i	-6.91*
CC(=O)Nc1ccc(C(=O)OCC(=O)Nc2ccccc2F)cc1	i	0.02	-8.2	i	i	i
Oc1cc(-n2cccn2)c(O)cc1-n1cccn1	i	-2.75	-7.8	i	i	i
O=C(N/N=C\c1cn(-c2ccccc2)nc1-c1ccccc1)c1ccc2c(c1)OCO2	i	0.14	-36.4	i	i	-6.77*
CC1=CC(C)(C)N(C(=O)CNC2CCCCC2)c2cc(C)ccc21	i	-6.05*	-13.1	i	i	i
Cc1ccc(-n2cccc2C(=S)N=P(N(C)C)(N(C)C)N(C)C)cc1	i	-11.5*	-11.1	i	i	-7.6*
CCC(Oc1cc(Cl)ccc1Cl)C(=O)N1CCCN(C)CC1 (configuration not stated)	i	-0.42	-11.0	i	i	i
COc1ccc(NC(=O)NCCN2CCc3ccccc3C2)cc1	i	-1.21	-9.7	i	i	i
N=c1n(Cc2ccccc2)c2ccccc2n1CC(O)COc1ccccc1 (configuration not stated)	i	-7.14*	-22.9	i	i	i
O=C(Cn1c(=O)oc2cc(S(=O)(=O)N3CCCCCC3)ccc21)NC1CCCCC1	i	0.24	-7.3	i	i	i
